Broadly, the Ki is the equilibrium dissociation constant of an inhibitor or competing ligand from its target.

The values that follow come from ChEMBL document CHEMBL1125075, “Synthesis of a new class of 2,3-dihydro-2-oxo-1H-benzimidazole-1-carboxylic acid derivatives as highly potent 5-HT3 receptor antagonists” (J Med Chem, 1990).

The test system of one test is Rattus norvegicus. Nature of the test: Effective dose that causes 50% reduction of serotonin effect in rats intravenously. Format: functional. An outline of the steps:
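Rat 5-HT-induced von Bezold-Jarisch reflex. ED50 is the antagonist dose giving 50% reduction of the serotonin effect, calculated by linear regression. Means with 95% confidence limits.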

In test [1] the target is T1, Serotonin 3 (5-HT3) receptor (Rattus norvegicus, UniProt P35563+Q9JJ16).
T1 sequence (P35563 whole entry): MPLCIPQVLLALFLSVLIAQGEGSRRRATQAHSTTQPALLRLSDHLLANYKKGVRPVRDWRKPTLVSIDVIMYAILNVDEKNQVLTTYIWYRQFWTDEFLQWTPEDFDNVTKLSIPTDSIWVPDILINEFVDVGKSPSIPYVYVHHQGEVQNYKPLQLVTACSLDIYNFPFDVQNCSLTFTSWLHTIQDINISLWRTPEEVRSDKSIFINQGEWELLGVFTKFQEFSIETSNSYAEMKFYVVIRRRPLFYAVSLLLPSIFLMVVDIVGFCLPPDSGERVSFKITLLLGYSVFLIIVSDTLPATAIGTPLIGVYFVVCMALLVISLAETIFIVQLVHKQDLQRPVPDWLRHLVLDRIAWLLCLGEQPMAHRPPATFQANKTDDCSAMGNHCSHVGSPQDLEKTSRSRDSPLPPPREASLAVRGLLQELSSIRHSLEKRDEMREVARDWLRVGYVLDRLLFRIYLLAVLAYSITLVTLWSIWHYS
T1 sequence (Q9JJ16 whole entry): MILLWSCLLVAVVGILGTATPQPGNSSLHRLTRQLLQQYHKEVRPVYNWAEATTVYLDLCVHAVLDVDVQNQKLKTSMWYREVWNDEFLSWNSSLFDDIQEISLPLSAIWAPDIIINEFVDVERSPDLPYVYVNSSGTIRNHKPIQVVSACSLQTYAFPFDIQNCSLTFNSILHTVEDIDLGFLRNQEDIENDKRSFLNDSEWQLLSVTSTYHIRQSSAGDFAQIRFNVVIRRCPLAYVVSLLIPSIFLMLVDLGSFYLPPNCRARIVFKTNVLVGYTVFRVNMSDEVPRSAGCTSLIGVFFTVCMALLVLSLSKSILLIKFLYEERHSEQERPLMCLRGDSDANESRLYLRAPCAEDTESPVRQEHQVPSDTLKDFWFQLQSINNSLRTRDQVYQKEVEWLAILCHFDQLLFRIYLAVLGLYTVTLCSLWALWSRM
Kind of test: Concentration that inhibits the binding of radioligand, [3H]-ICS 205930, to 5-hydroxytryptamine 3 receptor from rat cortex. The method, boiled down: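 Rat cerebral cortex P2 fraction homogenised in 50 mM Tris·HCl pH 7.4 with 0.1% ascorbate, 4 mM CaCl2 and 10 μM pargyline, about 500 μg/mL protein. Incubated with 0.5–2.0 nM [3H]ICS 205930 (82.7 Ci/mmol) and a range of test concentrations, 30 °C for 30 min. Nonspecific binding with 10 μM reference antagonist; GF/B filtration; triplicate; Ki by computer fit.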

The mark [2] stands for this setting: Rattus norvegicus, iv, read-out: ED50.

In turn, `CN1CC2CCC1CC2OC(=O)n1c(=O)[nH]c2ccccc21.O=C(O)CC(O)(CC(=O)O)C(=O)O` (configuration not stated) registered an ED50 with Rattus norvegicus of 18.9 nM/kg. Take `CN1C2CCC1CC(NC(=O)n1c(=O)n(C)c3ccccc31)C2` (configuration not stated): in test [1], the Ki is 1.7 nM. In addition, the ED50 in the test on Rattus norvegicus (setting [2]) was 0.0054 µmol/kg.

In turn, `CN1C2CCC1CC(NC(=O)n1c(=O)[nH]c3ccccc31)C2` (configuration not stated) returned a Ki in test [1] of 3.75 nM. The compound also registered an ED50 in the test with Rattus norvegicus of 1 nM/kg.

Take `CN1C2CCCC1CC(OC(=O)n1c(=O)[nH]c3ccccc31)C2.O=C(O)CC(O)(CC(=O)O)C(=O)O` (configuration not stated): in test [1], the Ki was above 1000 nM. Further, the ED50 in the test on Rattus norvegicus was above 3000 nM/kg. `Cc1ccc2c(c1)[nH]c(=O)n2C(=O)OC1CC2CCC(C1)N2C` (configuration not stated) had a Ki in test [1] above 1000 nM. The ED50 in the test with Rattus norvegicus (setting [2]) is above 3 µmol/kg. In test [1], `CN1C2CCC1CC(OC(=O)n1c(=O)[nH]c3ccccc31)C2` (configuration not stated) displayed an inhibition constant Ki of 21.4 nM. This compound had an ED50 in the test with Rattus norvegicus of 17.9 nM/kg. In test [1], `CN1CCC(NC(=O)n2c(=O)[nH]c3ccccc32)CC1` had a Ki of 436 nM. In the test with Rattus norvegicus (setting [2]), the ED50 was 1.52 µmol/kg. The corresponding values for `CC(=O)c1ccc2[nH]c(=O)n(C(=O)OC3CC4CCC(C3)N4C)c2c1` (configuration not stated) are above 1000 nM and above 3 µmol/kg. In test [1], `CN1C2CCC1CC(OC(=O)n1c(=O)[nH]c3ccc(F)cc31)C2` (configuration not stated) returned a Ki of 33.9 nM. Moreover, in the test with Rattus norvegicus (setting [2]), the ED50 stood at 0.062 µmol/kg. The corresponding values for `CN1CCC(OC(=O)n2c(=O)[nH]c3ccccc32)CC1` are above 1000 nM and above 3 µmol/kg.

`CN1C2CCC1CC(OC(=O)n1c(=O)[nH]c3cc(C(F)(F)F)ccc31)C2` (configuration not stated) had a Ki in test [1] above 1000 nM. The ED50 in the test on Rattus norvegicus (setting [2]) was above 3 µmol/kg. Turning to `CN1C2CCC1CC(NC(=O)n1c(=O)[nH]c3ccccc31)C2.Cl` (configuration not stated), the Ki in test [1] was above 1000 nM. For the same compound, the ED50 in the test with Rattus norvegicus is above 3000 nM/kg. The corresponding values for `CN1C2CCCC1CC(OC(=O)n1c(=O)[nH]c3ccccc31)C2.Cl` (configuration not stated) are 2.17 nM and 10.8 nM/kg. The corresponding values for `CN1C2CCCC1CC(NC(=O)n1c(=O)[nH]c3ccccc31)C2.Cl` (configuration not stated) are 1.53 nM and 1.1 nM/kg. `O=C(OC1CC2CCC(C1)N2Cc1ccccc1)n1c(=O)[nH]c2ccccc21` (configuration not stated) came in with a Ki in test [1] above 1000 nM. The ED50 with Rattus norvegicus (setting [2]) was above 3 µmol/kg. Compound `CN1C2CCC1CC(OC(=O)n1c(=O)[nH]c3cc(F)ccc31)C2` (configuration not stated) displayed a Ki in test [1] of 26.2 nM. Moreover, the ED50 in the test with Rattus norvegicus (setting [2]) turned out to be 0.204 µmol/kg.

`CC1CC(OC(=O)n2c(=O)[nH]c3ccccc32)CC(C)N1C` (configuration not stated) returned a Ki in test [1] above 1000 nM. Moreover, the ED50 in the test with Rattus norvegicus (setting [2]) is above 3 µmol/kg. In test [1], `CN1CC2CCC1CC2OC(=O)n1c(=O)[nH]c2ccccc21.Cl` (configuration not stated) returned a Ki above 1000 nM. The compound further displayed an ED50 in the test with Rattus norvegicus above 3000 nM/kg. Consider `Cc1cccc2c1[nH]c(=O)n2C(=O)OC1CC2CCC(C1)N2C` (configuration not stated), for which the Ki in test [1] turned out to be 7.94 nM. Also, in the test with Rattus norvegicus (setting [2]), the ED50 was 0.0301 µmol/kg. The corresponding values for `CN1C2CCC1CC(OC(=O)n1c(=O)n(C)c3ccccc31)C2` (configuration not stated) are 12 nM and 0.038 µmol/kg. The corresponding values for `CCn1c(=O)n(C(=O)NC2CC3CCC(C2)N3C)c2ccccc21` (configuration not stated) are 2.3 nM and 0.0051 µmol/kg. `CCn1c(=O)n(C(=O)OC2CC3CCC(C2)N3C)c2ccccc21` (configuration not stated) came in with a Ki in test [1] of 18 nM. In addition, the ED50 in the test on Rattus norvegicus (setting [2]) was 0.0097 µmol/kg. Turning to `O=C(OC1CCNCC1)n1c(=O)[nH]c2ccccc21`, in test [1], the affinity corresponds to a Ki of 72.4 nM. Further, the ED50 in the test on Rattus norvegicus (setting [2]) was found to be 0.487 µmol/kg.

In test [1], `COc1ccc2[nH]c(=O)n(C(=O)OC3CC4CCC(C3)N4C)c2c1` (configuration not stated) showed a Ki above 1000 nM. Turning to `CN1C2CCC1CC(OC(=O)n1c(=O)[nH]c3ccccc31)C2.Cl` (configuration not stated), the Ki in test [1] was above 1000 nM. The ED50 in the test on Rattus norvegicus was determined as 3982 nM/kg.

`O=C(OC1CN2CCC1CC2)n1c(=O)[nH]c2ccccc21` (configuration not stated): in test [1], the affinity corresponds to a Ki of 16.3 nM. Besides, in the test on Rattus norvegicus (setting [2]), the ED50 turned out to be 0.8 µmol/kg. The corresponding values for `CN1C2CCC1CC(OC(=O)n1c(=O)[nH]c3cc(Cl)ccc31)C2` (configuration not stated) are above 1000 nM and above 3 µmol/kg. On to `O=C(OC12CCN(CC1)CC2)n1c(=O)[nH]c2ccccc21`, for which, in test [1], the Ki is above 1000 nM. For the same compound, the ED50 in the test on Rattus norvegicus (setting [2]) was above 3 µmol/kg. The corresponding values for `Cc1cc2[nH]c(=O)n(C(=O)OC3CC4CCC(C3)N4C)c2cc1C` (configuration not stated) are above 1000 nM and above 3 µmol/kg. The corresponding values for `CCN1C2CCC1CC(OC(=O)n1c(=O)[nH]c3ccccc31)C2` (configuration not stated) are above 1000 nM and above 3 µmol/kg. In test [1], `Cc1cccc2[nH]c(=O)n(C(=O)OC3CC4CCC(C3)N4C)c12` (configuration not stated) came in with a Ki of 306 nM. Further, the ED50 with Rattus norvegicus (setting [2]) is above 3 µmol/kg. The corresponding values for `C[N+]1(C)C2CCC1CC(OC(=O)n1c(=O)[nH]c3ccccc31)C2` (configuration not stated) are 33.6 nM and 0.0093 µmol/kg. In test [1], `CN(C(=O)n1c(=O)[nH]c2ccccc21)C1CC2CCCC(C1)N2C` (configuration not stated) returned a Ki above 1000 nM. For the same compound, the ED50 with Rattus norvegicus (setting [2]) was above 3 µmol/kg. The corresponding values for `CN1C2CCCC1CC(NC(=O)n1c(=O)n(C)c3ccccc31)C2` (configuration not stated) are 0.89 nM and 0.0015 µmol/kg.

Take `O=C(NC1CCN2CCCC1C2)n1c(=O)[nH]c2ccccc21` (configuration not stated): in test [1], affinity was put at a Ki of 20.2 nM. Besides, the ED50 in the test with Rattus norvegicus (setting [2]) was found to be 0.289 µmol/kg. The corresponding values for `O=C(NC1CN2CCC1CC2)n1c(=O)[nH]c2ccccc21` (configuration not stated) are 2.07 nM and 0.0035 µmol/kg.

`CN1C2CCCC1CC(NC(=O)n1c(=O)[nH]c3ccccc31)C2` (configuration not stated) had a Ki in test [1] of 130 nM. In addition, the ED50 with Rattus norvegicus was determined as 905 nM/kg. Compound `O=C(NC1CC2CCC(C1)N2Cc1ccccc1)n1c(=O)[nH]c2ccccc21` (configuration not stated) registered a Ki in test [1] above 1000 nM. Further, in the test on Rattus norvegicus (setting [2]), the ED50 is above 3 µmol/kg. With `CN1C2CCC1C(OC(=O)n1c(=O)[nH]c3ccccc31)C2` (configuration not stated), the Ki in test [1] is above 1000 nM. For the same compound, the ED50 in the test with Rattus norvegicus (setting [2]) is above 3 µmol/kg. For `COc1ccc2c(c1)[nH]c(=O)n2C(=O)OC1CC2CCC(C1)N2C` (configuration not stated) the same measures were above 1000 nM and above 3 µmol/kg. `CN1[C@@H]2CC[C@H]1C[C@@H](OC(=O)c1cc(Cl)cc(Cl)c1)C2` [BEMESETRON] yielded a Ki in test [1] of 24.4 nM. Also, in the test on Rattus norvegicus (setting [2]), the ED50 turned out to be 0.195 µmol/kg. The corresponding values for `CN1[C@@H]2CC[C@H]1C[C@@H](OC(=O)c1c[nH]c3ccccc13)C2` [TROPISETRON] are 1.71 nM and 0.0021 µmol/kg.
